Source: ChEMBL document CHEMBL1152792, “Synthesis and anticonvulsant activity of amino acid-derived sulfamides” (J Med Chem, 2009)
Active and inactive are the calls of the source. The calls are words filed in the database; no cut-off is given here.

Legend:
Mus musculus [1] = organism: Mus musculus; assay: Ratio of valproic acid ED50 to compound ED50 in albino mouse after 0.5 hrs by MES test; type: functional
Mus musculus [2] = assay: Anticonvulsant activity in ip dosed albino mouse after 0.5 hrs by MES test; type: functional
Mus musculus [3] = assay: Toxicity in albino mouse at 30 mg/kg, ip after 0.5 hrs by rotarod test; type: organism-based; design: dose 30 mg/kg, route intraperitoneal; conditions: in vivo
Method in brief: (§1)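 Neurotoxicity was screened by the standardized rotarod test in the ADD phase I protocol. Adult male albino mice (18–23 g) received compound ip in 30% PEG 400 and 10% water at 0.01 mL/g. Animals were tested 0.5 and 4 h post-dose. Result scored as toxic/tested animals.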

Mus musculus [4] = assay: Anticonvulsant activity in albino mouse at 100 mg/kg, ip after 4 hrs by PTZ test; type: functional, organism-based; design: dose 100 mg/kg
Method in brief: (§2)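 NIH Anticonvulsant Drug Development (ADD) program phase I screen in adult male albino mice (18–23 g). Compound given ip in 30% PEG 400 and 10% water at 0.01 mL/g body weight. Seizures were induced electrically (MES) or chemically (PTZ), and animals were tested 0.5 and 4 h after dosing. Result scored as protected/tested animals.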

Mus musculus [5] = assay: Anticonvulsant activity in albino mouse at 100 mg/kg, ip after 0.5 hrs by PTZ test; type: functional, organism-based; design: dose 100 mg/kg; method in brief: as §2
Mus musculus [6] = assay: Anticonvulsant activity in albino mouse at 30 mg/kg, ip after 4 hrs by MES test; type: functional, organism-based; design: dose 30 mg/kg; method in brief: as §2
Mus musculus [7] = assay: Toxicity in albino mouse at 300 mg/kg, ip after 4 hrs by rotarod test; type: organism-based; design: dose 300 mg/kg, route intraperitoneal; conditions: in vivo; method in brief: as §1
Mus musculus [8] = assay: Toxicity in albino mouse at 100 mg/kg, ip after 0.5 hrs by rotarod test; type: organism-based; design: dose 100 mg/kg, route intraperitoneal; conditions: in vivo; method in brief: as §1
Mus musculus [9] = assay: Anticonvulsant activity in albino mouse at 100 mg/kg, ip after 0.5 hrs by MES test; type: functional, organism-based; design: dose 100 mg/kg; method in brief: as §2
Mus musculus [10] = assay: Toxicity in albino mouse at 300 mg/kg, ip after 0.5 hrs by rotarod test; type: organism-based; design: dose 300 mg/kg, route intraperitoneal; conditions: in vivo; method in brief: as §1
Mus musculus [11] = assay: Toxicity in albino mouse at 100 mg/kg, ip after 4 hrs by rotarod test; type: organism-based; design: dose 100 mg/kg, route intraperitoneal; conditions: in vivo; method in brief: as §1
Mus musculus [12] = assay: Toxicity in albino mouse at 30 mg/kg, ip after 4 hrs by rotarod test; type: organism-based; design: dose 30 mg/kg, route intraperitoneal; conditions: in vivo; method in brief: as §1
Mus musculus [13] = organism: Mus musculus; assay: Ratio of valproic acid ED50 to compound ED50 in albino mouse after 2 hrs by MES test; type: functional
Method in brief: (§3)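 The compound ED50 came from ip dosing in male albino mice (six per dose) at the time of peak effect. The valproate ED50 was taken from earlier literature.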

Mus musculus [14] = assay: Anticonvulsant activity in ip dosed albino mouse after 2 hrs by MES test; type: functional
Method in brief: (§4)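 Phase II quantitative MES test in adult male albino mice (18–23 g). Compound given ip in 30% PEG 400 and 10% water at 0.01 mL/g. Testing was done at the previously determined time of peak effect. Six mice per dose group; ED50 (dose protecting 50% of animals, μmol/kg) calculated from the dose–response curve.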

Mus musculus [15] = assay: Anticonvulsant activity in albino mouse at 30 mg/kg, ip after 4 hrs by PTZ test; type: functional, organism-based; design: dose 30 mg/kg; method in brief: as §2
Mus musculus [16] = assay: Anticonvulsant activity in albino mouse at 100 mg/kg, ip after 4 hrs by MES test; type: functional, organism-based; design: dose 100 mg/kg; method in brief: as §2
Mus musculus [17] = assay: Anticonvulsant activity in ip dosed albino mouse after 0.25 hrs by MES test; type: functional
Mus musculus [18] = assay: Anticonvulsant activity in albino mouse at 300 mg/kg, ip after 4 hrs by PTZ test; type: functional, organism-based; design: dose 300 mg/kg; method in brief: as §2
Mus musculus [19] = assay: Anticonvulsant activity in albino mouse at 300 mg/kg, ip after 0.5 hrs by MES test; type: functional, organism-based; design: dose 300 mg/kg; method in brief: as §2
Mus musculus [20] = assay: Anticonvulsant activity in ip dosed albino mouse after 4 hrs by MES test; type: functional; method in brief: as §4
Mus musculus [21] = organism: Mus musculus; assay: Ratio of valproic acid ED50 to compound ED50 in albino mouse after 4 hrs by MES test; type: functional; method in brief: as §3
Mus musculus [22] = assay: Anticonvulsant activity in albino mouse at 300 mg/kg, ip after 4 hrs by MES test; type: functional, organism-based; design: dose 300 mg/kg; method in brief: as §2
Mus musculus [23] = assay: Anticonvulsant activity in albino mouse at 30 mg/kg, ip after 0.5 hrs by MES test; type: functional, organism-based; design: dose 30 mg/kg; method in brief: as §2

Row | SMILES | Activity (Mus musculus [3]) | Activity (Mus musculus [4]) | Activity (Mus musculus [5]) | Activity (Mus musculus [6]) | Activity (Mus musculus [7]) | Activity (Mus musculus [8]) | Activity (Mus musculus [10]) | Activity (Mus musculus [11]) | Activity (Mus musculus [12]) | Activity (Mus musculus [15]) | other results
1 | CCCC(CCC)C(=O)NCC(N)=O [VALROCEMIDE] |  |  |  |  |  |  |  |  |  |  | Ratio ED50 (Mus musculus [1]): 1.3; ED50 (Mus musculus [2]): 755 µmol/kg
2 | CCCC(CCC)CNS(=O)(=O)NCCC(=O)OC | Non-toxic | inactive | Active | Active | Non-toxic | Non-toxic | Non-toxic | Non-toxic | Non-toxic | inactive | Activity (Mus musculus [9]): inactive; Ratio ED50 (Mus musculus [13]): 12.8; ED50 (Mus musculus [14]): 79 µmol/kg; Activity (Mus musculus [16]): inactive
3 | CCCC(CCC)C(=O)O [VALPROIC ACID] |  |  |  |  |  |  |  |  |  |  | ED50 (Mus musculus [17]): 1010 µmol/kg
4 | COC(=O)CCNS(=O)(=O)Oc1ccccc1O | Non-toxic | inactive | inactive | inactive | Non-toxic | Non-toxic | Non-toxic | Non-toxic | Non-toxic | inactive | Activity (Mus musculus [18]): inactive; Activity (Mus musculus [19]): inactive; ED50 (Mus musculus [20]): 374 µmol/kg; Ratio ED50 (Mus musculus [21]): 2.7; Activity (Mus musculus [22]): inactive; Activity (Mus musculus [23]): inactive
